Legend:
[1] = First order rate constant of compound was determined in 50 mM phosphate buffer (pH 7.4) at 24 degree celsius; format: ADME
Outline: (§1)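 Solvolysis in 50 mM phosphate buffer pH 7.4 at 24 °C. Halide release measured by argentometric titration. Aziridinium ion was reacted with thiosulfate, and the excess was back-titrated with iodine. k1 (cyclisation) and k2 (aziridinium decay) came from an unweighted Gauss-Newton fit of kinetic models.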

[2] = First order rate constant of compound was determined in 50 mM phosphate buffer (pH 7.4) at 37 degree celsius; format: ADME
Outline: (§2)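 Solvolysis in 50 mM phosphate buffer pH 7.4 at 37 °C. Halide release by argentometric titration. Aziridinium ion quantified by thiosulfate reaction and iodine back-titration. k1 and k2 obtained by unweighted Gauss-Newton nonlinear fit, with half-lives following from them.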

[3] = Rate constant for decay of compound was determined in 50 mM phosphate buffer (pH 7.4) at 37 degree celsius; format: ADME; outline: as §2
[4] = organism: Rattus norvegicus; assay: Rate constants of compound was determined at muscarinic receptor in the rat cerebral cortex; format: ADME
Outline: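 Rat cortex homogenate (25 mg wet tissue/mL, 50 mM phosphate pH 7.4), preincubated 10 min at 37 °C. Precyclized haloethylamines then added at 0.1 mM to 1 nM final for 30 min. Reaction stopped with thiosulfate (1.0 mM) and atropine (0.1 mM), and tissue washed four times. Residual binding of 0.4 nM [3H]QNB measured over 1 h at 37 °C. Rate equation fitted by unweighted nonlinear regression, using initial aziridinium concentration.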

[5] = Rate constant for decay of compound was determined in 50 mM phosphate buffer (pH 7.4) at 24 degree celsius; format: ADME; outline: as §1
[6] = Acute toxicity of compound when injected intravenously in mice; format: organism-based; conditions: mouse, in vivo, iv
[7] = Dissociation constant of compound was determined at muscarinic receptor in the rat cerebral cortex; format: tissue-based
Outline: (§3)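 Male Sprague-Dawley rat cerebral cortex homogenised in 50 mM phosphate buffer pH 7.4 and centrifuged at 30000g. Competition against 0.3 nM (-)-[3H]NMS with the aziridinium ions, 1 h at 0 °C, triplicates, five experiments. Nonspecific binding taken with 10 µM atropine. Two-site fit by unweighted nonlinear regression gave KH and KL, which were corrected for [3H]NMS occupancy.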

[8] = Percentage affinity of compound towards muscarinic receptor sites in the rat cerebral cortex; format: tissue-based; outline: as §3
[9] = Equilibrium binding parameters of compound was determined at muscarinic receptor in the rat cerebral cortex; format: tissue-based; outline: as §3
[10] = Ratio of binding constants KL to KH was determined; outline: as §3
[11] = Binding affinity of compound towards muscarinic receptor using radioligand [3H]NMS in the rat cerebral cortex; format: tissue-based; outline: as §3
[12] = Half life of compound was determined in 50 mM phosphate buffer (pH 7.4) at 37 degree celsius; format: ADME; outline: as §2

Compound	K1 [1]	K1 [2]	K2 [3]	K3 [4]	K2 [5]	LD50 [6]	KA [7]	Affinity [8]	KH [9]	KL [9]	Ratio [10]	Ki [11]	T1/2 ([12]; buffer)	half-life ([12]; phosphate buffer)
CC1CCC(=O)N1CC#CCN(C)CCBr (configuration not stated)	0.18 min⁻¹	0.89 min⁻¹	0.06 min⁻¹	0.096 min⁻¹	0.0096 min⁻¹	81 µmol/kg	0.035 µM	14.2%	0.001 µM	0.071 µM	71	–	–	–
CC1CCC(=O)N1CC#CC[N+]1(C)CC1 (configuration not stated)	–	–	–	–	–	–	–	–	–	–	–	53 nM	–	–
CC1CCC(=O)N1CC#CCN(C)CCCl (configuration not stated)	–	0.025 min⁻¹	0.045 min⁻¹	0.091 min⁻¹	–	396 µmol/kg	0.058 µM	–	–	–	–	–	15.3 min	27.7 min
CN(CC#CCN1CCCC1=O)CCCl	–	0.019 min⁻¹	0.033 min⁻¹	0.064 min⁻¹	–	–	0.79 µM	–	–	–	–	–	–	–
CN(CC#CCN1CCCC1=O)CCBr	–	0.85 min⁻¹	0.04 min⁻¹	0.062 min⁻¹	–	–	0.35 µM	16.5%	0.001 µM	0.47 µM	466	–	–	–
C[N+]1(CC#CCN2CCCC2=O)CC1	–	–	–	–	–	–	–	–	–	–	–	330 nM	–	–

Reference: ChEMBL document CHEMBL1124425, “Alkylating partial muscarinic agonists related to oxotremorine. N-[4-[(2-haloethyl)methylamino]-2-butynyl]-5-methyl-2-pyrrolidones” (J Med Chem, 1989)
